Measurements taken from ChEMBL document CHEMBL3588823, “Design, synthesis and biological evaluation of novel 5-oxo-2-thioxoimidazolidine derivatives as potent androgen receptor antagonists” (Eur J Med Chem, 2015).
pIC50, pKi: −log10 of the molar value.

Tested on: LNCaP
Assay: Antiproliferative activity against human LNCAP cells after 3 days
Type: functional, cell-based
Settings: Homo sapiens, LNCaP, 72 h; read-out: IC50; call rule not given here
How it was run: (§1)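 LNCaP cells seeded at 10,000 per well in RPMI 1640 with 10% charcoal-stripped serum and 1% AAS, then held 3 days at 37 °C. Medium was then replaced with serial compound dilutions, either without DHT (agonism mode) or with DHT (antagonism mode).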

**Q.** With `CNC(=O)c1ccc(N2C(=S)N(c3ccc(C#N)c(C(F)(F)F)c3)C(=O)C2C)cc1F` (racemic) as the compound, how does the pIC50 read?
**A.** 6.02

**Q.** With `CNC(=O)c1ccc(N2C(=S)N(c3cnc(C#N)c(C(F)(F)F)c3)C(=O)C23CCC3)cc1F` [APALUTAMIDE] as the compound, how does the pIC50 read?
**A.** 6.76

**Q.** With `CC(O)(CS(=O)(=O)c1ccc(F)cc1)C(=O)Nc1ccc(C#N)c(C(F)(F)F)c1` (stereo not given) [BICALUTAMIDE] as the compound, how does the pIC50 read?
**A.** 6.14

**Q.** With `CNC(=O)c1ccc(N2C(=S)N(c3ccc(C#N)c(C(F)(F)F)c3)C(=O)C2(C)C)cc1F` [ENZALUTAMIDE] as the compound, how does the pIC50 read?
**A.** 6.90

Same assay, conditions: lncap

**Q.** Which IC50 does the source give for `N#Cc1ccc(N2C(=O)[C@]3(CCOC3)N(c3ccc(C(=O)O)c(F)c3)C2=S)cc1C(F)(F)F` here?
**A.** Not Active

**Q.** With `CNC(=O)c1ccc(N2C(=S)N(c3ccc(C#N)c(C(F)(F)F)c3)C(=O)C23CN(C(c2ccccc2)c2ccccc2)C3)cc1F` as the compound, how does the IC50 read?
**A.** Not Active

**Q.** With `CNC(=O)c1ccc(N2C(=S)N(c3ccc(C#N)c(C(F)(F)F)c3)C(=O)C2(C)CC(=O)O)cc1F` (racemic) as the compound, how does the IC50 read?
**A.** Not Active

Biological target: T1, Androgen receptor (Homo sapiens, UniProt P10275)
T1 sequence (P10275 whole entry): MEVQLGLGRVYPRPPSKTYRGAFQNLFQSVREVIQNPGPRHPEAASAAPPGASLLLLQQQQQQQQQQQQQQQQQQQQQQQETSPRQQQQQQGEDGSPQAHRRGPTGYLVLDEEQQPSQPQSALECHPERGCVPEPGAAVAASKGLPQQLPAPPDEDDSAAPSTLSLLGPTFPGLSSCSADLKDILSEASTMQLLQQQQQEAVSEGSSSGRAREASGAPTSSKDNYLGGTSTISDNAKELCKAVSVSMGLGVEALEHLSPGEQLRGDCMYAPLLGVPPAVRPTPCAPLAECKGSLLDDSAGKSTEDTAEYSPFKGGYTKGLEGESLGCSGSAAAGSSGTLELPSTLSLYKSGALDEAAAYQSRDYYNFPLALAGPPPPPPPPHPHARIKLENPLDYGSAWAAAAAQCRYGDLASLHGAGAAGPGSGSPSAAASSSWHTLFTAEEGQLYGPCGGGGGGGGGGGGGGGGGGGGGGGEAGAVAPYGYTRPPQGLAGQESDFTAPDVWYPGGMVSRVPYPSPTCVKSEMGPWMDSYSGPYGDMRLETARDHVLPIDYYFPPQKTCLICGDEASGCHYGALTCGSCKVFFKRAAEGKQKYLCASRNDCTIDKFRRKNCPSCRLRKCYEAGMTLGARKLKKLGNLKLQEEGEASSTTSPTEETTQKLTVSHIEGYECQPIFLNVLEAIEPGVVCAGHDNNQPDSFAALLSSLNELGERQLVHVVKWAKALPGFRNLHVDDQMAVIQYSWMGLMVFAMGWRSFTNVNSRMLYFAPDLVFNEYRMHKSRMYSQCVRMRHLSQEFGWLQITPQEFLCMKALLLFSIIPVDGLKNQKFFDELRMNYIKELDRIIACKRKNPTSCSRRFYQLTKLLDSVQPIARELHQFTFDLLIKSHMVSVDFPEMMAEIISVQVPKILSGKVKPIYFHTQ
Assay: Antagonist activity at androgen receptor (unknown origin)
Settings: not given

**Q.** For `N#Cc1ccc(N2C(=O)[C@]3(CCOC3)N(c3ccc(C(=O)O)c(F)c3)C2=S)cc1C(F)(F)F`, which Ki is on record?
**A.** Not Active

**Q.** Which Ki does the source give for `CNC(=O)c1ccc(N2C(=S)N(c3ccc(C#N)c(C(F)(F)F)c3)C(=O)C23CN(C(c2ccccc2)c2ccccc2)C3)cc1F` here?
**A.** Not Active

**Q.** With `CNC(=O)c1ccc(N2C(=S)N(c3ccc(C#N)c(C(F)(F)F)c3)C(=O)C2(C)CC(=O)O)cc1F` (racemic) as the compound, how does the Ki read?
**A.** Not Active

Biological target: T1, Androgen receptor
Assay: Partial agonist activity at androgen receptor (unknown origin)
Settings: not given
How it was run: as §1

**Q.** With `CNC(=O)c1ccc(N2C(=S)N(c3ccc(C#N)c(C(F)(F)F)c3)C(=O)C2C)cc1F` (racemic) as the compound, how does the pKi read?
**A.** 6.59

Tested on: not listed separately
Assay: Half life in rat at 5 mg/kg, po
Type: ADME, organism-based
Settings: in vivo
How it was run: (§2)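 Rats (n = 3) were given a single 5 mg/kg oral dose in 0.5% HPMC. Blood was taken into EDTA tubes at 15 and 30 min and 1, 2, 4, 8 and 24 h. Plasma was obtained by centrifugation and proteins were precipitated with acetonitrile. Bioavailability was calculated against a 1 mg/kg iv dose.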

**Q.** For `N#Cc1ccc(N2C(=O)[C@]3(CCOC3)N(c3ccc(C(=O)O)c(F)c3)C2=S)cc1C(F)(F)F`, which half-life is on record?
**A.** 4 h

Tested on: not listed separately
Assay: Half life in rat at 1 mg/kg, iv
Type: ADME, organism-based
Settings: in vivo
How it was run: (§3)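 Rats (n = 3) were given a single 1 mg/kg iv dose in 20% hydroxypropyl-β-cyclodextrin. Blood was taken into EDTA tubes at 5, 15 and 30 min and 1, 2, 4, 8 and 24 h. Plasma was obtained by centrifugation and proteins were precipitated with acetonitrile before analysis.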

**Q.** Which half-life does the source give for `N#Cc1ccc(N2C(=O)[C@]3(CCOC3)N(c3ccc(C(=O)O)c(F)c3)C2=S)cc1C(F)(F)F` here?
**A.** 3.3 h

Tested on: not listed separately
Assay: Tmax in rat at 5 mg/kg, po
Type: ADME, organism-based
Settings: in vivo
How it was run: as §2

**Q.** Which Tmax does the source give for `N#Cc1ccc(N2C(=O)[C@]3(CCOC3)N(c3ccc(C(=O)O)c(F)c3)C2=S)cc1C(F)(F)F` here?
**A.** 0.42 h

Tested on: not listed separately
Assay: Tmax in rat at 1 mg/kg, iv
Type: ADME, organism-based
Settings: in vivo
How it was run: as §3

**Q.** With `N#Cc1ccc(N2C(=O)[C@]3(CCOC3)N(c3ccc(C(=O)O)c(F)c3)C2=S)cc1C(F)(F)F` as the compound, how does the Tmax read?
**A.** 4.98 min

Tested on: not listed separately
Assay: Cmax in rat at 5 mg/kg, po
Type: ADME, organism-based
Design: dose 5 mg/kg, route oral
Settings: in vivo
How it was run: as §2

**Q.** With `N#Cc1ccc(N2C(=O)[C@]3(CCOC3)N(c3ccc(C(=O)O)c(F)c3)C2=S)cc1C(F)(F)F` as the compound, how does the Cmax read?
**A.** 231 ng/mL

Tested on: not listed separately
Assay: Cmax in rat at 1 mg/kg, iv
Type: ADME, organism-based
Design: dose 1 mg/kg, route intravenous
Settings: in vivo
How it was run: as §3

**Q.** Which Cmax does the source give for `N#Cc1ccc(N2C(=O)[C@]3(CCOC3)N(c3ccc(C(=O)O)c(F)c3)C2=S)cc1C(F)(F)F` here?
**A.** 1180 ng/mL

Tested on: not listed separately
Assay: AUC (0 to time) in rat at 5 mg/kg, po
Type: ADME, organism-based
Settings: in vivo
How it was run: (§4)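 Rats (n = 3) received a single 5 mg/kg oral dose in 0.5% HPMC. EDTA blood samples were taken at 15 and 30 min and at 1, 2, 4, 8 and 24 h. Plasma was obtained by centrifugation, mixed with acetonitrile:H2O (1:1 v/v) and precipitated with acetonitrile.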

**Q.** With `N#Cc1ccc(N2C(=O)[C@]3(CCOC3)N(c3ccc(C(=O)O)c(F)c3)C2=S)cc1C(F)(F)F` as the compound, how does the AUC read?
**A.** 716 ng·h/mL

Tested on: not listed separately
Assay: AUC (0 to time) in rat at 1 mg/kg, iv
Type: ADME, organism-based
Settings: in vivo
How it was run: (§5)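 Rats (n = 3) given a single 1 mg/kg iv dose in 20% HP-b-CD. Blood was drawn into EDTA tubes at 5, 15 and 30 min and at 1, 2, 4, 8 and 24 h. Plasma was separated by centrifugation, mixed with acetonitrile:H2O (1:1 v/v) and protein-precipitated with acetonitrile.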

**Q.** With `N#Cc1ccc(N2C(=O)[C@]3(CCOC3)N(c3ccc(C(=O)O)c(F)c3)C2=S)cc1C(F)(F)F` as the compound, how does the AUC read?
**A.** 497 ng·h/mL

Tested on: not listed separately
Assay: AUC (0 to infinity) in rat at 5 mg/kg, po
Type: ADME, organism-based
Design: dose 5 mg/kg, route oral, time infinity
Settings: in vivo
How it was run: as §4

**Q.** For `N#Cc1ccc(N2C(=O)[C@]3(CCOC3)N(c3ccc(C(=O)O)c(F)c3)C2=S)cc1C(F)(F)F`, which AUC(0-inf) is on record?
**A.** 743 ng·h/mL

Tested on: not listed separately
Assay: AUC (0 to infinity) in rat at 1 mg/kg, iv
Type: ADME, organism-based
Design: dose 1 mg/kg, route intravenous, time infinity
Settings: in vivo
How it was run: as §5

**Q.** Which AUC(0-inf) does the source give for `N#Cc1ccc(N2C(=O)[C@]3(CCOC3)N(c3ccc(C(=O)O)c(F)c3)C2=S)cc1C(F)(F)F` here?
**A.** 509 ng·h/mL

Tested on: Rattus norvegicus
Assay: Volume of distribution in rat at 5 mg/kg, po
Type: ADME, organism-based
Settings: in vivo
How it was run: as §2

**Q.** Which Vd does the source give for `N#Cc1ccc(N2C(=O)[C@]3(CCOC3)N(c3ccc(C(=O)O)c(F)c3)C2=S)cc1C(F)(F)F` here?
**A.** 38.4 L/kg

Tested on: not listed separately
Assay: Volume of distribution in rat at 1 mg/kg, iv
Type: ADME, organism-based
Settings: in vivo
How it was run: as §3

**Q.** Which Vd does the source give for `N#Cc1ccc(N2C(=O)[C@]3(CCOC3)N(c3ccc(C(=O)O)c(F)c3)C2=S)cc1C(F)(F)F` here?
**A.** 8 L/kg

Tested on: not listed separately
Assay: Clearance in rat at 5 mg/kg, po
Type: ADME, organism-based
Settings: in vivo
How it was run: as §2

**Q.** With `N#Cc1ccc(N2C(=O)[C@]3(CCOC3)N(c3ccc(C(=O)O)c(F)c3)C2=S)cc1C(F)(F)F` as the compound, how does the CL/F read?
**A.** 117 mL/min/kg

Tested on: not listed separately
Assay: Clearance in rat at 1 mg/kg, iv
Type: ADME, organism-based
Settings: in vivo
How it was run: as §3

**Q.** With `N#Cc1ccc(N2C(=O)[C@]3(CCOC3)N(c3ccc(C(=O)O)c(F)c3)C2=S)cc1C(F)(F)F` as the compound, how does the clearance read?
**A.** 33.3 mL/min/kg

Tested on: not listed separately
Assay: MRT (last) in rat at 5 mg/kg, po
Type: ADME, organism-based
Settings: in vivo
How it was run: as §2

**Q.** For `N#Cc1ccc(N2C(=O)[C@]3(CCOC3)N(c3ccc(C(=O)O)c(F)c3)C2=S)cc1C(F)(F)F`, which MRT last is on record?
**A.** 3.5 h

Tested on: not listed separately
Assay: MRT (last) in rat at 1 mg/kg, iv
Type: ADME, organism-based
Settings: in vivo
How it was run: as §3

**Q.** Which MRT last does the source give for `N#Cc1ccc(N2C(=O)[C@]3(CCOC3)N(c3ccc(C(=O)O)c(F)c3)C2=S)cc1C(F)(F)F` here?
**A.** 0.5 h

Tested on: not listed separately
Assay: MRT (INF) in rat at 5 mg/kg, po
Type: ADME, organism-based
Settings: in vivo
How it was run: as §2

**Q.** With `N#Cc1ccc(N2C(=O)[C@]3(CCOC3)N(c3ccc(C(=O)O)c(F)c3)C2=S)cc1C(F)(F)F` as the compound, how does the MRT inf read?
**A.** 4.2 h

Tested on: not listed separately
Assay: MRT (INF) in rat at 1 mg/kg, iv
Type: ADME, organism-based
Settings: in vivo
How it was run: as §3

**Q.** For `N#Cc1ccc(N2C(=O)[C@]3(CCOC3)N(c3ccc(C(=O)O)c(F)c3)C2=S)cc1C(F)(F)F`, which MRT inf is on record?
**A.** 0.8 h

Tested on: not listed separately
Assay: Oral bioavailability in rat at 5 mg/kg
Type: ADME, organism-based
Settings: in vivo
How it was run: as §2

**Q.** For `N#Cc1ccc(N2C(=O)[C@]3(CCOC3)N(c3ccc(C(=O)O)c(F)c3)C2=S)cc1C(F)(F)F`, which bioavailability is on record?
**A.** 29%
